Measured values taken from ChEMBL document CHEMBL1821705 (J Med Chem, 2011).

Columns and labels:
[1] = biological target: Receptor tyrosine-protein kinase erbB-2 (Homo sapiens, UniProt P04626); assay: Inhibition of HER2 activity by TR-FRET assay
[2] = AUC in cynomolgus monkey at 0.5 mg/kg, po; format: ADME, organism-based, Macaca fascicularis; design: dose 0.5 mg/kg, route oral; conditions: plasma
Summary of the method: (§1)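 Fasted cynomolgus monkeys, n = 2 per route, given 0.5 mg/kg po or iv in 20% EtOH, 10% Cremophor EL, 15% PEG400, 15% HPCD, 0.02 mol/L HCl in water. Heparinized blood taken at 0.08–48 h (iv) or 0.50–48 h (po). Plasma stored at −80 °C, analyzed by LC-MS/MS. Parameters from noncompartmental analysis.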

[3] = Total clearance in cynomolgus monkey at 0.5 mg/kg, iv; format: ADME, organism-based, Macaca fascicularis; design: dose 0.5 mg/kg, route intravenous; conditions: in vivo; summary of the method: as §1
[4] = Half-life in cynomolgus monkey at 0.5 mg/kg, iv; format: ADME, organism-based, Macaca fascicularis; design: dose 0.5 mg/kg, route intravenous; conditions: in vivo; summary of the method: as §1
[5] = test system: KARPAS-299; assay: Antitumor activity against human KARPAS299 xenografted in SCID mouse assessed as tumor growth inhibition at 20 mg/kg, po administered for 11 days after 8 days of tumor implantation; format: functional; conditions: read-out: TGI
Summary of the method: (§2)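 KARPAS-299 grown as sc tumors in SCID mice. Dosing started when tumors reached about 200 mm³, with four mice per group randomized. Vehicle or compound given by oral sonde once daily for 11 days; vehicle 10% DMSO, 10% Cremophor EL, 15% PEG400, 15% HPCD. Tumor volume taken as (L × W²)/2, measured twice weekly. TGI = [1 − (T − T₀)/(C − C₀)] × 100.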

[6] = biological target: Mast/stem cell growth factor receptor Kit (Homo sapiens, UniProt P10721); assay: Inhibition of KIT activity by TR-FRET assay
[7] = Clearance in human liver microsome at 1 uM after 30 mins by LC/MS analysis in the presence of NADPH; format: ADME; conditions: liver microsomes
Summary of the method: (§3)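 Compound at 1 μM incubated with human or mouse liver microsomes (0.5 mg protein/mL) in 50 mM phosphate buffer pH 7.4 with 1 mM NADPH, 37 °C, 30 min. Stopped with acetonitrile, centrifuged. Remaining compound in the supernatant quantified by LC/MS.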

[8] = biological target: T1, Aurora kinase A (Homo sapiens, UniProt O14965); assay: Inhibition of Aurora-A activity by fluorescence polarization assay
T1 sequence (O14965 whole entry): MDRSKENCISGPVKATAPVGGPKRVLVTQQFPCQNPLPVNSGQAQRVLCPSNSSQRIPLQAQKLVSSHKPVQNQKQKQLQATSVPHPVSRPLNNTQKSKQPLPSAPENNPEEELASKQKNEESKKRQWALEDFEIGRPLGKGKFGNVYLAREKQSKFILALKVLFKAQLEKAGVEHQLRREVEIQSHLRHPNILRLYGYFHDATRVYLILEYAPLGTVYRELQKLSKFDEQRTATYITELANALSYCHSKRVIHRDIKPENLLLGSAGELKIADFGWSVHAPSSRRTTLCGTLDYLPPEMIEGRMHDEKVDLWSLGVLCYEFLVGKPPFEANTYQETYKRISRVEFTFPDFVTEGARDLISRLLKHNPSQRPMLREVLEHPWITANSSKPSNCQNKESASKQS

[9] = test system: KARPAS-299; assay: Antitumor activity against human KARPAS299 xenografted in po dosed SCID mouse assessed as decrease in tumor volume; format: functional, organism-based; summary of the method: as §2
[10] = biological target: T2, Protein kinase C beta type (Homo sapiens, UniProt P05771); assay: Inhibition of PKCb1 activity by fluorescence polarization assay
T2 sequence (P05771 whole entry): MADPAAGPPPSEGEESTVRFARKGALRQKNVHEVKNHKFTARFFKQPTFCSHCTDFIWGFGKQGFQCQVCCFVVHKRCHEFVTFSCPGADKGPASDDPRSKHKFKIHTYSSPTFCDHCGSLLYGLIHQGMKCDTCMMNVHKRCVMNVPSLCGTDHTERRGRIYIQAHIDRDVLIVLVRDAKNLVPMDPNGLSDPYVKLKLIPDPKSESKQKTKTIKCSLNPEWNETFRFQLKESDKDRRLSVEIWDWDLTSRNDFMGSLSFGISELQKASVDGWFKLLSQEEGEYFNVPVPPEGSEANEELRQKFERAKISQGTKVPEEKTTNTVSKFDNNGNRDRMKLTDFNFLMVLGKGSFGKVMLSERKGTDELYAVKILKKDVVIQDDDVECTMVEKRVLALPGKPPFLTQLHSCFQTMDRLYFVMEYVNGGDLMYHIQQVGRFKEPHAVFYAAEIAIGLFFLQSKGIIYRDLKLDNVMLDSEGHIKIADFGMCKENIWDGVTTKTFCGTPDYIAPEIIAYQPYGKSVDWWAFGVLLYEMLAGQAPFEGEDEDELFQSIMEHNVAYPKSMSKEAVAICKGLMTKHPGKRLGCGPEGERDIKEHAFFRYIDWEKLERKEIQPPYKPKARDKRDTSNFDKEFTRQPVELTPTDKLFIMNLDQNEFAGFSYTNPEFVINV

[11] = Oral bioavailability in cynomolgus monkey at 0.5 mg/kg; format: ADME, organism-based, Macaca fascicularis; conditions: in vivo; summary of the method: as §1
[12] = biological target: Vascular endothelial growth factor receptor 2 (Homo sapiens, UniProt P35968); assay: Inhibition of KDR activity by TR-FRET assay
Chain of Vascular endothelial growth factor receptor 2 (P35968 whole entry): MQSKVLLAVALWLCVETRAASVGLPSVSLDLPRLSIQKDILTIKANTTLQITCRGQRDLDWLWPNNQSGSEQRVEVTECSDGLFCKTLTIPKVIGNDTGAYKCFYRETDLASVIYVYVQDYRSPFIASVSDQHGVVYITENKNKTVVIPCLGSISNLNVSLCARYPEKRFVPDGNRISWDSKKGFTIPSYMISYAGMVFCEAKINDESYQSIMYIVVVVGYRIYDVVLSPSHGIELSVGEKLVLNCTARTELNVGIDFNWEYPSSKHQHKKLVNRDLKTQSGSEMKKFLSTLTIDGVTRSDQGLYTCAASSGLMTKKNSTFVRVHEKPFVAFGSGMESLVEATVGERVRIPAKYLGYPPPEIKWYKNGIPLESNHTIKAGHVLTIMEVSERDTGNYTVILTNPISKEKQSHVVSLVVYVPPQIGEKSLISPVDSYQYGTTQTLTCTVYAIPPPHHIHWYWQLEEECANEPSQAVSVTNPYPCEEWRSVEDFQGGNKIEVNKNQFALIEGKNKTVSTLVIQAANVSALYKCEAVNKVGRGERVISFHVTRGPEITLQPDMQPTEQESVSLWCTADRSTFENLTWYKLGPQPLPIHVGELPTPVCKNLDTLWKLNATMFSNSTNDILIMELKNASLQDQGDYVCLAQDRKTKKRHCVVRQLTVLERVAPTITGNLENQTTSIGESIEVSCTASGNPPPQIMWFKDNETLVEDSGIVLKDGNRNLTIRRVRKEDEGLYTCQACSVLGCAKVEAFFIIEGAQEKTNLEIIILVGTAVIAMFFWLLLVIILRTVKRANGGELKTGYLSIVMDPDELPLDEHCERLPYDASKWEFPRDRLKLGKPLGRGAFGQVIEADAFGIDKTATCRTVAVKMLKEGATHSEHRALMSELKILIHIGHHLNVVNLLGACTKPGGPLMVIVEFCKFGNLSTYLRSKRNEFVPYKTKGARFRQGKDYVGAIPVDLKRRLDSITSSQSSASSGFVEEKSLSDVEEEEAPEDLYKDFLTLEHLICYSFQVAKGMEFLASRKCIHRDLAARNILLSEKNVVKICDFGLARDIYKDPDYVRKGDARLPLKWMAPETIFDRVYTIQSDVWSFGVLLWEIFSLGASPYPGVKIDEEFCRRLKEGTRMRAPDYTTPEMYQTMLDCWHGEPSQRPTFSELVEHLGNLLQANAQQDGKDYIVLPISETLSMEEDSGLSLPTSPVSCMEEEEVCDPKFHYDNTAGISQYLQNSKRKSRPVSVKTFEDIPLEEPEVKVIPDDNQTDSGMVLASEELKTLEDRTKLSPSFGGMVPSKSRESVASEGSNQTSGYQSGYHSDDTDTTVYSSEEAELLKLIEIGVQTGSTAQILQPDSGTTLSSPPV

[13] = test system: KARPAS-299; assay: cells; conditions: Homo sapiens, KARPAS-299, 96 h
[14] = biological target: T2, Protein kinase C beta type; assay: Inhibition of PKCb2 activity by fluorescence polarization assay
[15] = biological target: RAF proto-oncogene serine/threonine-protein kinase (Homo sapiens, UniProt P04049); assay: Inhibition of Raf-1 activity assessed as MEK1/2 phosphorylation
Summary of the method: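 Raf-1 activity read as phosphorylation of MEK1/2, detected with europium-labelled anti-phospho-MEK1/2 (Ser217/221) antibody.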

[16] = biological target: Insulin-like growth factor 1 receptor (Homo sapiens, UniProt P08069); assay: Inhibition of IGF1R activity by TR-FRET assay
[17] = biological target: Proto-oncogene tyrosine-protein kinase Src (Homo sapiens, UniProt P12931); assay: Inhibition of SRC activity by TR-FRET assay
[18] = biological target: Hepatocyte growth factor receptor (Homo sapiens, UniProt P08581); assay: Inhibition of MET activity by TR-FRET assay
Chain of Hepatocyte growth factor receptor (P08581 whole entry): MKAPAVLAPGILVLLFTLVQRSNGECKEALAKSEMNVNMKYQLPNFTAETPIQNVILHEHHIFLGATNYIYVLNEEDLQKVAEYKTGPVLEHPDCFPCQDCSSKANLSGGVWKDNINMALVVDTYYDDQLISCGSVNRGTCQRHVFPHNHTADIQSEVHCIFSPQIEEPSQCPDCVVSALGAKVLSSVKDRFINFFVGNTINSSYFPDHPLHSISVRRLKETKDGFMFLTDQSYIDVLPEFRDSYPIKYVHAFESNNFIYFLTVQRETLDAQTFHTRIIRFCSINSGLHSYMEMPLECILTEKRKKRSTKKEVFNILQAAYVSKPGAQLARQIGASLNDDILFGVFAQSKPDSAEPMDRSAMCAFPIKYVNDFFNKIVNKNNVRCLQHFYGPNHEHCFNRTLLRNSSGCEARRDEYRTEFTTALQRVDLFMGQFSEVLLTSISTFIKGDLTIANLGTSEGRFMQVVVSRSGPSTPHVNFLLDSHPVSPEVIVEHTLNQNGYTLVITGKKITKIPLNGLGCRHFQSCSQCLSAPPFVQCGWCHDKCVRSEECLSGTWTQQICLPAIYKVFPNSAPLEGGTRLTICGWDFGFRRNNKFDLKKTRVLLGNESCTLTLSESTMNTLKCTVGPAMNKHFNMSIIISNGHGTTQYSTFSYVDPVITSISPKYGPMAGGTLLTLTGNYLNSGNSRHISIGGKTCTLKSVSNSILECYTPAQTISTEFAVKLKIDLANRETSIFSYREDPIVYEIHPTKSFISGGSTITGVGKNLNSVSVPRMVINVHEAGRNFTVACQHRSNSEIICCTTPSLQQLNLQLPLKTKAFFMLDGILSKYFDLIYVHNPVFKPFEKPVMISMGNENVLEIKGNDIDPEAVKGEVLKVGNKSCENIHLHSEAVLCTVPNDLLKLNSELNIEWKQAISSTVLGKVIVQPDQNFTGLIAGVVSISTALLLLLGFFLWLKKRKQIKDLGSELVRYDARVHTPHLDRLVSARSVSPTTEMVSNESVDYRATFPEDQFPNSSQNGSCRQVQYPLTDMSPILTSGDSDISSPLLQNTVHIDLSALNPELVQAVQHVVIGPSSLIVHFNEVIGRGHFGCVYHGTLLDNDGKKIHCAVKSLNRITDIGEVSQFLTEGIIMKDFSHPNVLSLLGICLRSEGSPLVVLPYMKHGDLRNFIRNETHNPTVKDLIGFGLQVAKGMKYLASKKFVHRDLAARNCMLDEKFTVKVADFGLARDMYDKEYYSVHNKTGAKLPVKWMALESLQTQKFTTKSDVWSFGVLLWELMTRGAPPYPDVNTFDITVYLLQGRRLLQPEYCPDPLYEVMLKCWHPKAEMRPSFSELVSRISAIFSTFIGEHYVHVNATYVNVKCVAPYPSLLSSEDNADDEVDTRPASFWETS

[19] = biological target: Fibroblast growth factor receptor 2 (Homo sapiens, UniProt P21802); assay: Inhibition of FGFR2 activity by TR-FRET assay
[20] = test system: KARPAS-299; assay: Antitumor activity against human KARPAS299 xenografted in SCID mouse assessed as tumor growth inhibition at 2 mg/kg, po administered for 11 days after 8 days of tumor implantation; format: functional; conditions: read-out: TGI; summary of the method: as §2
[21] = Half-life in cynomolgus monkey at 0.5 mg/kg, po; format: ADME, organism-based, Macaca fascicularis; design: dose 0.5 mg/kg, route oral; conditions: in vivo; summary of the method: as §1
[22] = biological target: Protein kinase C alpha type (Homo sapiens, UniProt P17252); assay: Inhibition of PKCA activity by fluorescence polarization assay
[23] = biological target: RAC-alpha serine/threonine-protein kinase (Homo sapiens, UniProt P31749); assay: Inhibition of AKT1 activity by fluorescence polarization assay
[24] = Cmax in cynomolgus monkey at 0.5 mg/kg, po; format: ADME, organism-based, Macaca fascicularis; design: dose 0.5 mg/kg, route oral; conditions: in vivo; summary of the method: as §1
[25] = biological target: Tyrosine-protein kinase ABL1 (Homo sapiens, UniProt P00519); assay: Inhibition of ABL activity by TR-FRET assay
[26] = test system: KARPAS-299; assay: Antitumor activity against human KARPAS299 xenografted in SCID mouse assessed as tumor growth inhibition at 6 mg/kg, po administered for 11 days after 8 days of tumor implantation; format: functional; conditions: read-out: TGI; summary of the method: as §2
[27] = biological target: Insulin receptor (Homo sapiens, UniProt P06213); assay: Inhibition of INSR activity by TR-FRET assay
[28] = Clearance in mouse liver microsome at 1 uM after 30 mins by LC/MS analysis in the presence of NADPH; format: ADME; conditions: liver microsomes; summary of the method: as §3
[29] = Volume of distribution at steady state in cynomolgus monkey at 0.5 mg/kg, iv; format: ADME, organism-based, Macaca fascicularis; design: dose 0.5 mg/kg, route intravenous; conditions: in vivo, read-out: Vdss; summary of the method: as §1
[30] = biological target: ALK tyrosine kinase receptor (Homo sapiens, UniProt Q9UM73)
Chain of ALK tyrosine kinase receptor (Q9UM73 whole entry): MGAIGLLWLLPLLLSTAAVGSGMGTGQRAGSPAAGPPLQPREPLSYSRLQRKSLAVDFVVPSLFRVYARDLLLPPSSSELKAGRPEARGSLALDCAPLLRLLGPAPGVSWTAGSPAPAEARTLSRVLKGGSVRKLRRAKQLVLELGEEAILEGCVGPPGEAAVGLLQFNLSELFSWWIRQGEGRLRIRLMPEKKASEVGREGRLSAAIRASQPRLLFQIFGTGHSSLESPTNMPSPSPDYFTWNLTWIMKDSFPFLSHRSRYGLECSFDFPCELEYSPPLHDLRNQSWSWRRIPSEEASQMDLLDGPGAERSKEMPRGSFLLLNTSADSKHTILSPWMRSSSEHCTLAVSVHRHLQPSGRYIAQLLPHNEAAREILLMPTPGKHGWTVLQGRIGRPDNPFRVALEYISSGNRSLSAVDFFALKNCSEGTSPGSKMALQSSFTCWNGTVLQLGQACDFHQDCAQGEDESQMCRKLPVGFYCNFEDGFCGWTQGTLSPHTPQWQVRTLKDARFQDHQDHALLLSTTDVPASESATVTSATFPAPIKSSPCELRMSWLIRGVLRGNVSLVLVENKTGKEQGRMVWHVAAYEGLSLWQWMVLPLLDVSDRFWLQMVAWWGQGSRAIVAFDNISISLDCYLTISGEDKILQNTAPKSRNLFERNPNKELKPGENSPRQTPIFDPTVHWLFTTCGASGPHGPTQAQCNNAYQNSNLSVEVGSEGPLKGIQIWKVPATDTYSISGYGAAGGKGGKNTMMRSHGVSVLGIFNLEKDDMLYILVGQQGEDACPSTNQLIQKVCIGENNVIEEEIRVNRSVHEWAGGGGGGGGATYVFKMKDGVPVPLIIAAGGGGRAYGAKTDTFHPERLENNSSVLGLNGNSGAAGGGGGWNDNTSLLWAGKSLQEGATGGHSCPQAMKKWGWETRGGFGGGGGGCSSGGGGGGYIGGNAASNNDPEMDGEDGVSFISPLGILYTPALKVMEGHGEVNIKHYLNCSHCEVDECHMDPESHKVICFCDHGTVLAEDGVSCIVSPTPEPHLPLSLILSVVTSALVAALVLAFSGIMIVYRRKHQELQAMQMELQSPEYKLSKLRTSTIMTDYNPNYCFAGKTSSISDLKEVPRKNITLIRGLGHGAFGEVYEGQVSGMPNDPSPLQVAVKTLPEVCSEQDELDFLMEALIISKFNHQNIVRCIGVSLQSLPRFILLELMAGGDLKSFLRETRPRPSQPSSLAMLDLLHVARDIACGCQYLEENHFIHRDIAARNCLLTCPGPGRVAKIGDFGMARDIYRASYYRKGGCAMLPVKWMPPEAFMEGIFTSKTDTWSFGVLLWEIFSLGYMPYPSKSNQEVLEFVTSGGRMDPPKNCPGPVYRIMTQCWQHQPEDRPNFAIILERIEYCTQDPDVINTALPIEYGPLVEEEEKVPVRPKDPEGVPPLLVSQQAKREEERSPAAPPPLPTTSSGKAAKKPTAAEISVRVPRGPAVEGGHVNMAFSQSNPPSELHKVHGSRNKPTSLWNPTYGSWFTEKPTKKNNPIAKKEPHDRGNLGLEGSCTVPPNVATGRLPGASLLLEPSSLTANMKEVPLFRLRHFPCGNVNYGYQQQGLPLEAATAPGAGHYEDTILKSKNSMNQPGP

For `CCc1cc2c(cc1N1CCN(C3COC3)CC1)C(C)(C)c1[nH]c3cc(C#N)ccc3c1C2=O`, the IC50 [1] was > 50 µM, the AUC [2] was 3270 ng·h/mL and the clearance [3] was 0.73 mL/min/kg. The half-life [4] was 5.3 h, the inhibition in vivo at 20 mg/kg [5] was 119% and the IC50 [6] was > 5 µM. For the same molecule, the microsomal CLint at 1 µM [7] was 17 µL/min/mg, the IC50 [8] was > 50 µM and the Activity [9] was “Dose-dependent effect”. The IC50 [10] was > 50 µM, the bioavailability [11] was 28.2% and the IC50 [12] was > 5 µM. For the same molecule, the IC50 [13] was 0.0128 µM, the IC50 [14] was > 50 µM and the IC50 [15] was > 50 µM. The IC50 [16] was > 50 µM, the IC50 [17] was > 50 µM and the IC50 [18] was > 5 µM. The IC50 [19] was > 50 µM, the inhibition in vivo at 2 mg/kg [20] was 49% and the half-life [21] was 6.25 h. The IC50 [22] was > 50 µM, the IC50 [23] was > 50 µM and the Cmax [24] was 327 ng/mL. For the same molecule, the IC50 [25] was > 50 µM, the inhibition in vivo at 6 mg/kg [26] was 103% and the IC50 [27] was 0.46 µM. For the same molecule, the microsomal CLint at 1 µM [28] was 4.5 µL/min/mg and the Vd [29] was 0.296 L/kg.
With `Cc1cc2c(cc1N1CCN(C3COC3)CC1)C(C)(C)c1[nH]c3cc(C#N)ccc3c1C2=O` the IC50 [6] was 0.0498 µM, the microsomal CLint at 1 µM [7] was 22.6 µL/min/mg and the IC50 [30] was 0.0106 µM. The IC50 [12] was 0.0608 µM, the IC50 [13] was 0.0148 µM and the IC50 [18] was > 5 µM. For the same molecule, the microsomal CLint at 1 µM [28] was 7 µL/min/mg.
For `CC1(C)c2cc(N3CCN(C4COC4)CC3)c(CCC3CCCC3)cc2C(=O)c2c1[nH]c1cc(C#N)ccc21`, the IC50 [6] was > 5 µM, the microsomal CLint at 1 µM [7] was 17.8 µL/min/mg and the IC50 [12] was > 5 µM. The IC50 [13] was 0.544 µM, the IC50 [18] was > 5 µM and the microsomal CLint at 1 µM [28] was 44.7 µL/min/mg.
In the case of `CC(C)c1cc2c(cc1N1CCN(C3COC3)CC1)C(C)(C)c1[nH]c3cc(C#N)ccc3c1C2=O`, the IC50 [6] is reported as > 5 µM, the microsomal CLint at 1 µM [7] is reported as 17.4 µL/min/mg and the IC50 [30] is reported as 0.0664 µM. The IC50 [12] was > 5 µM, the IC50 [13] was 0.118 µM and the IC50 [18] was > 5 µM. The microsomal CLint at 1 µM [28] was 4.1 µL/min/mg.
For `CC1(C)c2cc(N3CCN(C4COC4)CC3)ccc2C(=O)c2c1[nH]c1cc(C#N)ccc21`, the IC50 [6] was 0.0839 µM, the IC50 [12] was 0.137 µM and the IC50 [18] was > 5 µM.
For `C#Cc1cc2c(cc1N1CCN(C3COC3)CC1)C(C)(C)c1[nH]c3cc(C#N)ccc3c1C2=O`, the IC50 [6] was 2.42 µM, the microsomal CLint at 1 µM [7] was 18.9 µL/min/mg and the IC50 [30] was 0.0027 µM. The IC50 [12] was 0.455 µM, the IC50 [18] was > 5 µM and the microsomal CLint at 1 µM [28] was 2.1 µL/min/mg.
With `CCCc1cc2c(cc1N1CCN(C3COC3)CC1)C(C)(C)c1[nH]c3cc(C#N)ccc3c1C2=O` the IC50 [6] was > 5 µM, the microsomal CLint at 1 µM [7] was 19.4 µL/min/mg and the IC50 [30] was 0.0151 µM. For the same molecule, the IC50 [12] was > 5 µM, the IC50 [13] was 0.0253 µM and the IC50 [18] was > 5 µM. The microsomal CLint at 1 µM [28] was 4.7 µL/min/mg.
